Assays:
[1] = system: Human immunodeficiency virus 1; assay: Antiviral activity against HIV1 NL43 in MT4 cells assessed as inhibition of viral induced cytopathic effect after 5 days by MTT method; settings: Human immunodeficiency virus 1, NL43, MT4, 120 h
[2] = Cytotoxicity against MT4 cells after 4 days by MTT method; type: cell-based; settings: human
In short: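 Mock-infected (noninfected) MT-4 cells, run in parallel with the antiviral test. Viable cells read by the MTT tetrazolium colorimetric method. […] Means ± SD from at least two experiments. The top concentration was limited where compounds precipitated in the culture medium.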

[3] = Selectivity index, ratio of CC50 for MT4 cells to EC50 for HIV1 NL43 infected MT4 cells; type: functional
[4] = Resistance index, Ratio of EC50 for drug-resistant HIV1 with RT Y181C mutation in MT4 cells to EC50 for HIV1 NL43 in MT4 cells
[5] = Resistance index, Ratio of EC50 for drug-resistant HIV1 with RT IRLL98 mutation in MT4 cells to EC50 for HIV1 NL43 in MT4 cells
[6] = system: Human immunodeficiency virus 1; assay: Antiviral activity against HIV1 with reverse transcriptase Y188L mutation in MT4 cells assessed as inhibition of viral induced cytopathic effect by MTT method; type: functional, organism-based; settings: Human immunodeficiency virus 1, MT4
In short: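 MT-4 cells infected with the HIV-1 NNRTI-resistant mutant strain. Viable cells scored at day 5 post-infection by the MTT tetrazolium colorimetric method. Values are means ± SD from at least two experiments.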

[7] = system: Human immunodeficiency virus 1; assay: Antiviral activity against HIV1 with reverse transcriptase Y181C mutation in MT4 cells assessed as inhibition of viral induced cytopathic effect by MTT method; type: functional, organism-based; settings: Human immunodeficiency virus 1, MT4
In short: (§1)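 MT-4 cells infected with the HIV-1 NNRTI-resistant mutant strain. Viable cells scored at day 5 post-infection by the MTT tetrazolium colorimetric method. […] Values are means ± SD from at least two experiments.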

[8] = system: Human immunodeficiency virus 1; assay: Antiviral activity against HIV1 with reverse transcriptase IRLL98 mutation in MT4 cells assessed as inhibition of viral induced cytopathic effect by MTT method; type: functional, organism-based; settings: Human immunodeficiency virus 1, MT4
[9] = system: Human immunodeficiency virus 1; assay: Antiviral activity against HIV1 with reverse transcriptase K103N mutation in MT4 cells assessed as inhibition of viral induced cytopathic effect by MTT method; type: functional, organism-based; settings: Human immunodeficiency virus 1, MT4
In short: as §1

[10] = biological target: Human immunodeficiency virus type 1 reverse transcriptase (Human immunodeficiency virus 1, UniProt Q72547, V106A); assay: Inhibition of HIV1 reverse transcriptase V106A mutant
[11] = Resistance index, Ratio of EC50 for drug-resistant HIV1 with RT K103N mutation in MT4 cells to EC50 for HIV1 NL43 in MT4 cells
[12] = Inhibition of HIV1 reverse transcriptase Y1811 mutant; set-up: species or system Human immunodeficiency virus 1
In short: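 Recombinant HIV-1 RT Y181I mutant, purified to >95%, 10 min preincubation with inhibitor. Radioactive nucleotide incorporation into poly(rA)/oligo(dT) 10:1 was followed at varied nucleotide substrate levels, sampling every 2 min for initial velocities. Inhibitor spanned 0.2–5 Ki. Ki came from Lineweaver-Burk and Dixon plots. Means ± SD of at least three experiments.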

[13] = biological target: Human immunodeficiency virus type 1 reverse transcriptase (Human immunodeficiency virus 1, UniProt Q72547, K103N); assay: Inhibition of HIV1 reverse transcriptase K103N mutant
[14] = biological target: Human immunodeficiency virus type 1 reverse transcriptase (Human immunodeficiency virus 1, UniProt Q72547); assay: Inhibition of wild type HIV1 3B reverse transcriptase
[15] = biological target: Human immunodeficiency virus type 1 reverse transcriptase (Human immunodeficiency virus 1, UniProt Q72547, Y188L); assay: Inhibition of HIV1 reverse transcriptase Y188L mutant
[16] = biological target: Human immunodeficiency virus type 1 reverse transcriptase (Human immunodeficiency virus 1, UniProt Q72547, L100I); assay: Inhibition of HIV1 reverse transcriptase L100I mutant

SMILES | EC50 [1] | CC50 at 96 h [2] | Ratio CC50/EC50 [3] | Ratio EC50 [4] | Ratio EC50 [5] | EC50 [6] | EC50 [7] | EC50 [8] | EC50 [9] | also measured
Cc1c(C(C)c2c(Cl)cccc2Cl)nc(N(C)C)[nH]c1=O (stereo unspecified) | 30 nM | 35000 nM | 1167 |  |  |  |  |  |  | 
CC1CCCN(c2nc(Cc3c(F)cccc3F)cc(=O)[nH]2)C1 (stereo unspecified) | 32 nM | > 78000 nM | >2437 | 13 | 56 | > 10000 nM | 430 nM | 1800 nM | > 10000 nM | 
CCCN(CCC)c1nc(Cc2c(F)cccc2F)c(C)c(=O)[nH]1 | 2090 nM | > 74000 nM | >35 |  |  |  |  |  |  | 
CC1CCN(c2nc(Cc3c(F)cccc3F)cc(=O)[nH]2)CC1 | 35 nM | > 78000 nM | >2229 | 37 | 131 | > 10000 nM | 1290 nM | 4600 nM | > 10000 nM | 
O=c1cc(Cc2c(F)cccc2F)nc(-n2cccc2)[nH]1 | 17300 nM | > 87000 nM | >5 |  |  |  |  |  |  | 
Cc1c(Cc2c(F)cccc2N2CCCC2)nc(N2CCCC2)[nH]c1=O | 620 nM | > 70000 nM | >113 |  |  |  |  |  |  | Ki [10]: 500 nM
CCN(CC)c1nc(Cc2c(F)cccc2F)c(C)c(=O)[nH]1 | 30 nM | > 81000 nM | >2700 |  |  |  |  |  |  | 
O=c1cc(Cc2c(F)cccc2N2CCCC2)nc(N2CCCC2)[nH]1 | 710 nM | > 73000 nM | >103 |  |  |  |  |  |  | 
Cc1c(Cc2c(F)cccc2F)nc(N2CCCCC2C)[nH]c1=O (stereo unspecified) | 9 nM | 75000 nM | 8333 | 16 | 156 | > 10000 nM | 140 nM | 1400 nM | > 10000 nM | 
Cc1c(C(C)c2c(F)cccc2F)nc(N2CCCCCC2)[nH]c1=O (stereo unspecified) | 9 nM | > 72000 nM | >8000 |  |  |  |  |  |  | 
O=c1cc(Cc2c(F)cccc2F)nc(N2CCC3(CC2)OCCO3)[nH]1 | 2220 nM | > 69000 nM | >31 |  |  |  |  |  |  | 
Cc1c(Cc2c(F)cccc2F)nc(N2CCCC(C)C2)[nH]c1=O (stereo unspecified) | 18 nM | > 75000 nM | >4167 | 32 | 117 | > 10000 nM | 570 nM | 2100 nM | > 10000 nM | 
Cc1c(Cc2c(F)cccc2F)nc(N2CCC(C)CC2)[nH]c1=O | 100 nM | > 75000 nM | >750 |  |  | > 10000 nM |  | > 10000 nM | > 10000 nM | Ki [10]: 500 nM
CCCN(C)c1nc(C(C)c2c(F)cccc2F)cc(=O)[nH]1 (stereo unspecified) | 0.6 nM | > 81000 nM | >135000 |  | 250 | > 10000 nM | 50 nM | 150 nM | 80 nM | Fold change [4]: 83; Fold change [11]: 133
CCN(CC)c1nc(Cc2c(F)cccc2F)cc(=O)[nH]1 | 133 nM | > 85000 nM | >639 |  |  |  |  |  |  | 
O=c1cc(Cc2c(F)cccc2F)nc(N2CCCC2)[nH]1 | 93 nM | > 86000 nM | >925 |  |  | > 10000 nM | > 10000 nM | > 10000 nM | > 10000 nM | 

SMILES | EC50 [1] | CC50 at 96 h [2] | Ratio CC50/EC50 [3] | Ratio EC50 [4] | Ratio EC50 [5] | EC50 [6] | EC50 [7] | EC50 [8] | EC50 [9] | also measured
CC1CCCCN1c1nc(Cc2c(F)cccc2F)cc(=O)[nH]1 (stereo unspecified) | 107 nM | > 78000 nM | >729 | 11 | 28 | > 10000 nM | 1140 nM | 3000 nM | > 10000 nM | 
Cc1c(Cc2c(F)cccc2F)nc(N2CCCC2)[nH]c1=O | 32 nM | > 82000 nM | >2562 | 161 |  | > 10000 nM | 5150 nM | > 10000 nM | > 10000 nM | 
CC(C)N(C)c1nc(Cc2c(F)cccc2F)cc(=O)[nH]1 | 8 nM | 85000 nM | 10625 | 4 | 22 | > 10000 nM | 30 nM | 180 nM | > 10000 nM | 
CCCN(C)c1nc(Cc2c(F)cccc2F)cc(=O)[nH]1 | 9 nM | 85000 nM | 9444 |  |  |  |  |  |  | 
Cc1c(Cc2c(F)cccc2F)nc(N(C)c2ccccc2)[nH]c1=O | 86 nM | > 73000 nM | >849 |  |  |  |  |  |  | 
CCN(C)c1nc(Cc2c(F)cccc2F)cc(=O)[nH]1 | 13 nM | > 89000 nM | >6846 | 38 | 154 | > 10000 nM | 500 nM | 2000 nM | > 10000 nM | 
Cc1c(C(C)c2c(F)cccc2F)nc(N2CCCC2)[nH]c1=O (stereo unspecified) | 2 nM | > 78000 nM | >39000 | 35 | 100 | > 10000 nM | 71 nM | 200 nM | 155 nM | Ratio EC50 [11]: 77
Cc1c(Cc2c(F)cccc2F)nc(N2CCC3(CC2)OCCO3)[nH]c1=O | 650 nM | > 66000 nM | >101 |  |  |  |  |  |  | 
Cc1c(C(C)c2ccccc2F)nc(N(C)C)[nH]c1=O (stereo unspecified) | 6 nM | 44000 nM | 7333 |  |  |  |  |  |  | 
CCCN(CCC)c1nc(Cc2c(F)cccc2F)cc(=O)[nH]1 | 1780 nM | > 78000 nM | >44 |  |  |  |  |  |  | 
O=c1cc(Cc2c(F)cccc2F)nc(N2CCCCCC2)[nH]1 | 22 nM | > 78000 nM | >3545 | 19 | 64 | > 10000 nM | 430 nM | 1400 nM | > 10000 nM | 
O=c1cc(Cc2c(F)cccc2F)nc(N2CCOCC2)[nH]1 | 211 nM | > 81000 nM | >384 |  |  | > 10000 nM | > 10000 nM | > 10000 nM | > 10000 nM | Ki [12]: > 20000 nM; Ki [13]: > 20000 nM; Ki [14]: 700 nM; Ki [15]: > 20000 nM; Ki [10]: 2900 nM; Ki [16]: 15000 nM
Cc1c(Cc2c(F)cccc2F)nc(N2CCCCCC2)[nH]c1=O | 50 nM | > 75000 nM | >1500 | 11 | 34 | > 10000 nM | 570 nM | 1700 nM | > 10000 nM | Ki [10]: 500 nM
O=C1Nc2ccc(Cl)cc2C(C#CC2CC2)(C(F)(F)F)O1 (single isomer, unassigned) [EFAVIRENZ] |  | > 300 nM |  |  |  | 230 nM | 6 nM | 80 nM | 90 nM | 
Cc1ccnc2c1NC(=O)c1cccnc1N2C1CC1 [NEVIRAPINE] | 80 nM | > 7000 nM |  |  |  |  | 870 nM | 9900 nM | 1800 nM | Ki [12]: 35000 nM
